Experimental data from ChEMBL document CHEMBL1134284, “The biological effects of structural variation at the meta position of the aromatic rings and at the end of the alkenyl chain in the alkenyldiarylmethane series of non-nucleoside reverse transcriptase inhibitors” (J Med Chem, 2001).
pEC50, pIC50: −log10 of the molar value.

Key:
[1] = Ratio of CC50/EC50 was determined; assay type: cell-based; details: human, CEM-SS cells; read-out: TI
How it was run: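 HIV-1 RF–infected CEM-SS cells (RPMI 1640, 10% heat-inactivated FBS, 2 mM glutamine, penicillin/streptomycin), plus mock-infected CEM-SS in parallel. Cell killing and viability were read by MTS/phenazine ethosulfate reduction at 490 nm 6 days after infection. […] Index = CC50 ÷ EC50. Triplicate tests.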

[2] = tested on: Human immunodeficiency virus type 1 (RF/HAT ISOLATE); experiment: Inhibitory concentration for cytopathicity of HIV-1RF in CEM-SS cells; assay type: functional, organism-based; details: Human immunodeficiency virus 1, RF
How it was run: (§1)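 CEM-SS cells kept in RPMI 1640 with 10% heat-inactivated FBS, 2 mM glutamine, penicillin/streptomycin. Microtiter assay with cytopathic HIV-1 RF, or mock infection for toxicity. Viability read by MTS/phenazine ethosulfate reduction (absorbance 490 nm) 6 days after infection. […] Triplicate.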

[3] = biological target: Human immunodeficiency virus type 1 reverse transcriptase (Human immunodeficiency virus 1, UniProt Q72547); experiment: Inhibitory activity against HIV-1 Reverse Transcriptase with rCdG as the template primer
How it was run: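 Cell-free assay with purified recombinant HIV-1 RT (p66/p51 dimer). Activity measured as [32P]GTP incorporation into the poly(rC)/oligo(dG) homopolymer template/primer. IC50 is reported as inhibition of enzyme activity.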

[4] = tested on: CEM-SS; experiment: Concentration required for cytotoxicity against mock infected CEM-SS cells; assay type: functional; details: Homo sapiens; how it was run: as §1
[5] = tested on: CEM-SS; experiment: Inhibitory concentration for cytopathicity of HIV-1RF in CEM-SS cells; Not active; assay type: functional, cell-based, Homo sapiens; how it was run: as §1

| SMILES | selectivity ratio [1] | pEC50 [2] | pIC50 [3] | CC50 [4] [µM] | EC50 [5] |
| --- | --- | --- | --- | --- | --- |
| CCCOC(=O)CCCC=C(c1cc(C)c(OC)c(C(=O)OC)c1)c1cc(C)c(OC)c(C(=O)OC)c1 | 4.2 | 5.89 | 4.53 | 5.4 |  |
| COC(=O)c1cc(C(=CCCCc2ccccc2)c2cc(Cl)c(OC)c(C(=O)OC)c2)cc(Cl)c1OC | > 43 | 5.77 | < 4.00 | > 200 |  |
| C#CCCCC=C(c1cc(Cl)c(OC)c(C(=O)OC)c1)c1cc(Cl)c(OC)c(C(=O)OC)c1 | 33 | 5.89 |  | 42.7 |  |
| C=CCCCC=C(c1cc(Br)c(OC)c(C(=O)OC)c1)c1cc(Br)c(OC)c(C(=O)OC)c1 | > 24 | 5.09 | 4.00 | > 200 |  |
| COC(=O)c1cc(C(=CCCCc2ccccc2)c2cc(Br)c(OC)c(C(=O)OC)c2)cc(Br)c1OC | > 15 | 4.88 | < 4.00 | > 200 |  |
| C=CCCCC=C(c1cc(Cl)c(OC)c(C(=O)OC)c1)c1cc(Cl)c(OC)c(C(=O)OC)c1 | > 15 | 4.89 | 3.59 | > 200 |  |
| CCCCCC=C(c1cc(Cl)c(OC)c(C(=O)OC)c1)c1cc(Cl)c(OC)c(C(=O)OC)c1 | > 1.8 | 4.80 |  | > 29.1 |  |
| COC(=O)CCCC=C(c1cc(C(=O)OC)c(OC)c(C(F)(F)F)c1)c1cc(C(=O)OC)c(OC)c(C(F)(F)F)c1 | 1.2 | 4.84 | < 3.70 | 17.2 |  |
| COC(=O)NCCC=C(c1cc(C)c(OC)c(C(=O)OC)c1)c1cc(C)c(OC)c(C(=O)OC)c1 | 59 | 6.68 | 5.31 | 12.4 |  |
| COC(=O)c1cc(C(=CCCCC(=O)N(C)C)c2cc(C)c(OC)c(C(=O)OC)c2)cc(C)c1OC | 4.91 | 5.82 | 5.25 | 7.4 |  |
| COC(=O)c1cc(C(=CCCCC(=O)OCC[Si](C)(C)C)c2cc(C)c(OC)c(C(=O)OC)c2)cc(C)c1OC | > 2.1 | 4.02 | < 4.00 | > 200 |  |
| COC(=O)c1cc(C(=CCCCSC)c2cc(Cl)c(OC)c(C(=O)OC)c2)cc(Cl)c1OC | > 3.77 | 5.27 | < 4.00 | > 20 |  |
| CCCCCC=C(c1cc(F)c(OC)c(C(=O)OC)c1)c1cc(F)c(OC)c(C(=O)OC)c1 |  |  |  | 13.4 |  |
| CCOC(=O)CCCC=C(c1cc(C)c(OC)c(C(=O)OC)c1)c1cc(C)c(OC)c(C(=O)OC)c1 | 297 | 7.52 | 6.74 | 8.91 |  |
| CN/C(S)=N/CCC=C(c1cc(Cl)c(OC)c(C(=O)OC)c1)c1cc(Cl)c(OC)c(C(=O)OC)c1 |  |  | < 4.00 | 1.36 | Not Active |
| CCNC(=O)NCCC=C(c1cc(Cl)c(OC)c(C(=O)OC)c1)c1cc(Cl)c(OC)c(C(=O)OC)c1 |  |  | < 4.00 | 14.6 | Not Active |
| COC(=O)c1cc(C(=CCCN2CCOC2=O)c2cc(Br)c(OC)c(C(=O)OC)c2)cc(Br)c1OC | 104 | 7.70 | 6.30 | 1.95 |  |
| COC(=O)NCCC=C(c1cc(Br)c(OC)c(C(=O)OC)c1)c1cc(Br)c(OC)c(C(=O)OC)c1 | 40.5 | 6.70 | 5.62 | 8.1 |  |
| COC(=O)c1cc(C(=CCCC[S+](C)[O-])c2cc(Cl)c(OC)c(C(=O)OC)c2)cc(Cl)c1OC (stereo not drawn) | 3.15 | 4.93 |  | 36.9 |  |
| COC(=O)c1cc(C(=CCCN2CCOC2=O)c2cc(Cl)c(OC)c(C(=O)OC)c2)cc(Cl)c1OC | 6.02 | 5.67 | 5.02 | 13 |  |
| CCCCCC=C(c1cc(C(=O)OC)c(OC)c(C(F)(F)F)c1)c1cc(C(=O)OC)c(OC)c(C(F)(F)F)c1 |  |  |  | 106 | Not Active |
| COC(=O)c1cc(C(=CCCCC(=O)N(C)C)c2cc(Cl)c(OC)c(C(=O)OC)c2)cc(Cl)c1OC | 6.94 | 6.42 | 6.16 | 2.65 |  |
